# A selection follows.
# Apaf1 activ: activates human Apaf-1 apoptosome. O14727. Apaf-1 apoptosome caspase-3 activation, DEVD-Rh110 fluorescence; active compounds read low. activity change, negative = activation, % at 20 µM. 330,000 tested, 0.31% active. AID 489031;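 active = activity change at or below -40% at 20 µM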
#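 Material: biochemical Apaf-1 apoptosome reconstitution; Medium: 20 mM HEPES buffer, pH 7.5, containing CHAPS and BSA; Reagent: dATP, cytochrome c, and (Z-DEVD)2-Rh110 caspase-3 substrate; Times: 30 min preincubation, 50 min reaction, room temperature; Signal: Rh110 fluorescence, excitation 480 nm, emission 540 nm; Measure: Caspase-3 activity via Apaf-1.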
# Rh110 interf act: counter-screen for Apaf-1 activators: fluorescence interference; shares compounds with Apaf1 activ; Rh110 fluorescence interference, quenched caspase reaction, Ex480/Em540; fluorescence interference (activity change), % at 20 µM, hits read low; 980 tested, under 10 active;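 active = mean activity change at or below -40% when tested at 20 µM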
# Apaf-1 act conf2: confirmation of human Apaf-1 activators. shares compounds with Apaf1 activ. reconstituted apoptosome caspase-3 activity, DEVD-Rh110 fluorescence; active compounds read low. activity change, negative = activation, % at 20 µM. 980 tested, 5% active;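 active = mean activity change at or below -40%, meaning activation of 40% or more, at 20 µM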
# * hit, by the source's call.
SMILES,Apaf1 activ,others
CCC(=O)NC1=C(Cl)C(=O)C(NC(=O)CC)=C(Cl)C1=O,71,
O=C(CN1CCN(Cc2ccccc2)CC1)Nc1cccc(S(=O)(=O)N2CCCCCC2)c1,-174*,Rh110 interf act=10;Apaf-1 act conf2=15
NC(=O)C1CCN(C2=C(Cl)C(=O)c3ccccc3C2=O)CC1,73,
O=C(NCCCn1ccnc1)c1noc2c1CCc1ccccc1-2,47,
CCOc1ccccc1N(CC(=O)Nc1ccc(S(=O)(=O)N2CCOCC2)cc1)S(=O)(=O)c1ccc(Cl)cc1,-68*,Rh110 interf act=-1;Apaf-1 act conf2=10
COc1ccc(-c2cnc(OC(C)(C)C)nc2OC(C)(C)C)cc1OC,-265*,Rh110 interf act=15;Apaf-1 act conf2=14
COc1ccc2cc(C(=O)Nc3ccc(Cl)cc3)sc(=O)c2c1OC,-46*,Rh110 interf act=8;Apaf-1 act conf2=13
COc1cc(/C=N/NC(=O)c2ccncc2)ccc1OCC(=O)Nc1cccc([N+](=O)[O-])c1,-125*,Rh110 interf act=-2;Apaf-1 act conf2=-24
Cc1noc(NS(=O)(=O)c2ccc(NC(=O)NC(C)(C(F)(F)F)C(F)(F)F)cc2)c1C,-232*,Rh110 interf act=4;Apaf-1 act conf2=14
CC(C)C[C@@H]1CN=C(N)N1C[C@@H]1CCCN1C[C@H](C)N1C[C@@H](Cc2ccccc2)N(CCc2ccc(Cl)c(Cl)c2)C1=N,63,
C#CCOCCOCCOCCNc1nc(N2CCN(C(=O)[C@H](CCCCN)n3cc([C@@H](N)C(C)CC)nn3)CC2)nc(N2CCN(C(=O)[C@H](Cc3cc4ccccc4[nH]3)n3cc([C@@H](N)C(C)CC)nn3)CC2)n1 (stereo not given in full),53,
O=c1[nH]c2ccc(S(=O)(=O)Nc3ccc(-c4nnc5n4CCCCC5)cc3)cc2o1,-154*,Rh110 interf act=6;Apaf-1 act conf2=16
Clc1ccc(C2=Nn3c(nnc3-c3n[nH]c4c3CCC4)SC2)cc1Cl,43,
CNC(=O)NCC12CC3CC(CC(C3)C1)C2,-293*,Rh110 interf act=10;Apaf-1 act conf2=10
CCN(CC)CCOC(=O)c1ccc(N/C=C(/C#N)c2nc(-c3cccc(OC)c3)cs2)cc1,55,
CCOC(=O)c1[nH]c(=O)c2ccccc2c1O,75,
Nc1ncc(Br)cc1N=Cc1ccccc1,62,
Cc1ccccc1N=Cc1cccc(O)c1O,74,
Nc1ccc2nc(-c3cccc(-c4nc5ccc(N)cc5[nH]4)n3)[nH]c2c1,40,
COC(=O)C1=C(C)N(Cc2ccccc2)C(=NCc2cccc(Cl)c2)N[C@H]1c1cccc(F)c1,67,
C#CCOCCOCCOCCNc1nc(N2CCN(C(=O)CCCCCCCCCCNC(=O)[C@H](CCC(=O)O)n3cc(CCCCCN)nn3)CC2)nc(N2CCN(C(=O)CCCCCCCCCCNC(=O)[C@@H]([C@H](C)O)n3cc(C)nn3)CC2)n1,51,
Cc1cc(C(=O)NC(=S)Nc2cccc(C(=O)O)c2C)ccc1[N+](=O)[O-],-54*,Rh110 interf act=0;Apaf-1 act conf2=11
CC/C(=N/Nc1ccccc1C)c1cnnc(SC)n1,41,
COc1ccc(NC(=S)Nc2ccccn2)c(OC)c1,-48*,Rh110 interf act=0;Apaf-1 act conf2=17
COC(=O)CCC(=O)OC1(C)C(=O)C=C2C=C(C3CC3)N(CCc3ccccn3)C=C2C1=O (stereo not given),53,
SMILES,Apaf1 activ,others
C#CCOCCOCCOCCNc1nc(N2CCN(C(=O)C([C@@H](C)CC)n3cc(C(N)COC(=O)C(F)(F)F)nn3)CC2)nc(N2CCN(C(=O)[C@H](Cc3cc4ccccc4[nH]3)n3cc(C(N)CO)nn3)CC2)n1 (stereo not given in full),49,
Cc1ccc(S(=O)(=O)NC(=O)Nc2ccc(N(C)C)cc2)cc1,57,
N#Cc1cc2ccc(N3CCOCC3)cc2cc1C#N,82,
CCCN(CC(=O)Nc1ccccc1C)C(=O)CCCOc1ccc(Br)cc1,53,
COc1ccccc1C1/C(=C(\O)c2ccc3c(c2)OCCO3)C(=O)C(=O)N1CCCn1ccnc1 (stereo not given),45,
COC(=O)C1=C(C)N(CC2CC2)C(=NCc2cccc(C(F)(F)F)c2)N[C@H]1c1ccccc1,57,
O=C(Nc1ccc(N2CCN(C(=O)c3ccccc3F)CC2)cc1)c1cncc(Br)c1,-65*,Rh110 interf act=14;Apaf-1 act conf2=17
CCCCn1c(NC(=O)c2ccc(Br)o2)c(S(=O)(=O)c2ccccc2)c2nc3ccccc3nc21,71,
CCC[C@@H](CN1CCC[C@H]1CN1C(N)=NC[C@@H]1Cc1ccccc1)N1C[C@@H](Cc2ccccc2)N(CCCC2CCCC2)C1=N,70,
COC1=C(Nc2ccccc2OC)C(=O)c2ccccc2C1=O,54,
COc1ccc(NC(=S)Nc2ccc3nsnc3c2)cc1,97,
CCN(CC(=O)Nc1ccc(OC)cc1)C(=O)C1CCN(C(=O)c2ccc(Cl)cc2)CC1,58,
O=C(Nc1ccncc1)c1cc(-c2cccc(Br)c2)nc2ccccc12,47,
NC[C@@H]1O[C@H](C23CC4CC(CC(C4)C2)C3)Cc2c1ccc(O)c2O,42,
Cc1ccc2c(c1)C(=O)C(=O)N2Cc1ccc(Cl)cc1,40,
CCCCCCCNC(=O)C1(CC2CC(c3ccc(Cl)cc3)=NO2)CCNCC1 (stereo not given),41,
CC(=O)[C@H]1CC[C@H]2[C@@H]3CCC4=CC(=O)CC[C@]4(C)[C@H]3CC[C@]12C,19,
COC(=O)C1=C(C)N(Cc2ccccc2)C(=NCc2cc(OC)c(OC)c(OC)c2)N[C@H]1CCc1ccccc1,48,
CCOC(=O)c1cnc(-n2nc(C)cc2C)nc1NC1CCCCC1,42,
O=C(Nc1ccc(-c2cccc(F)c2)cc1)C1CCCN(Cc2ccccn2)C1 (stereo not given),40,
CC(=O)OCCCNc1cc(SCc2ccco2)c2nonc2c1[N+](=O)[O-],74,
O=C(NCc1ccc2c(c1)OCO2)c1cc(-c2ccccc2)c(N2CCOCC2)s1,-287*,Rh110 interf act=8;Apaf-1 act conf2=22
CCOc1ccc(S(=O)(=O)N2CCc3ccccc3C2)cc1,-120*,Rh110 interf act=-5;Apaf-1 act conf2=12
O=C(CSc1nnc(-c2ccc(F)cc2)n1CC1CCCO1)NCc1ccco1 (stereo not given),54,
O=C(Cc1cc(=O)[nH][nH]1)N/N=C/C(Cl)=C/c1ccccc1,49,
SMILES,Apaf1 activ,others
CCCCn1c(=O)[nH]c(=O)c2c1nc(-c1ccc([N+](=O)[O-])cc1)n2CC,-45*,Rh110 interf act=2;Apaf-1 act conf2=-1
COc1ccc(O)c(C(=O)c2cc(C#N)c(=O)n(-c3c(C)n(C)n(-c4ccccc4)c3=O)c2)c1,-40*,Rh110 interf act=4;Apaf-1 act conf2=13
O=C(CCCCCn1c(=O)[nH]c2ccsc2c1=O)N1CCN(C2CCCCC2)CC1,-387*,Rh110 interf act=0;Apaf-1 act conf2=2
COc1cc(Cl)c(NC2=CC(=O)C(=O)c3ccccc32)c(OC)c1,92,
Cc1ccc(NC2=CC(=O)C(=O)c3ccccc32)c(C)c1,87,
COc1cc(/C=C2/C(=O)N(c3ccc([N+](=O)[O-])cc3)N=C2N2CCOCC2)ccc1O,86,
CC(=O)C1=C(c2cccc([N+](=O)[O-])c2)N(C(C)=O)n2c(C)nnc2S1,44,
COc1cccc(-c2sc3ccccc3c2-c2ccc(OCCN(C)C)cc2)c1,76,
COc1ccc(C(=O)N(CCc2ccccc2)Cc2ccccc2)cc1S(=O)(=O)N1CCOCC1,45,
O=C(COc1ccc2ccc(=O)oc2c1)Nc1ccc(N2CCCCC2)cc1,47,
COc1ccccc1C(CNC(=O)c1cccc(S(=O)(=O)Nc2ccc(C)cc2)c1)N(C)C (stereo not given),46,
O=C(NC1=C(Nc2ccc(F)cc2)C(=O)c2ccccc2C1=O)c1ccc(Cl)cc1,70,
CC(/C=N/NC(=O)Cc1cc(=O)[nH][nH]1)=C\c1ccccc1,60,
COc1cc(C2C(C#N)=C(C)NC3=C2C(=O)c2ccccc23)cc(OC)c1OC (stereo not given),54,
Cc1cc(N2CCCC2)ccc1NC(=O)COc1ccccc1,52,
CN(C)CCNC(=O)C(=O)NCC1OCCN1S(=O)(=O)c1cc(F)ccc1F (stereo not given),47,

# Bioassay records as filed in PubChem.
